The source made the active and inactive calls. No cut-off for these calls is given here.

The values below come from ChEMBL document CHEMBL3232933, “Pyrazole-5-carboxamides, novel inhibitors of receptor for advanced glycation end products (RAGE)” (Eur J Med Chem, 2014).

T1 sequence (Q15109 whole entry): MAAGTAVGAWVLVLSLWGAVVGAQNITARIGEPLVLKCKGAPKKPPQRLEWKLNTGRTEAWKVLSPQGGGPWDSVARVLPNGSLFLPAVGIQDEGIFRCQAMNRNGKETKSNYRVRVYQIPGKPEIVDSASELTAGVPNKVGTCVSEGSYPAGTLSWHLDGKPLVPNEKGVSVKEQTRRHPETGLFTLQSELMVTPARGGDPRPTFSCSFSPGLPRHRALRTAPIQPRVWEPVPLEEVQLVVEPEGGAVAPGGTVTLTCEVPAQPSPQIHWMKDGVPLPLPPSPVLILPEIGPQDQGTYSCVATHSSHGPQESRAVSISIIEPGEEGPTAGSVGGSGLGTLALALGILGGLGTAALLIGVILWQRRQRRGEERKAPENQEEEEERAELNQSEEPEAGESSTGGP

One data set has as its system Mus musculus. In words: Antialzheimer activity in ICR mouse injected with human amyloid beta (1 to 42) assessed as increase in human amyloid beta (1 to 42) level in plasma at 25 mg/kg, ip administered 20 mins prior to human amyloid beta (1 to 42) injection measured after 30 mins relative to control. It is filed as functional. Particulars: route intraperitoneal. Summed up:
(§1)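 Male ICR mice, 3 months old (25 g, n = 4), got one i.p. dose of 25 mg/kg or vehicle. After 20 min, human Aβ1-42 in PBS was injected into the tail vein and circulated for 30 min. Human Aβ was then measured in brain extracts and plasma. Values are means ± SD.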
For `CCCCOc1cc(OCCCN(CC)CC)ccc1NC(=O)c1cc(-c2ccc(Oc3ccc(F)cc3)cc2)nn1C` [listing 1 of 2 here], the Activity is 4.01%.

Tested on in a further data set: not listed separately
The data set is described as follows: AUC in Sprague-Dawley rat at 2 mg/kg, iv. It is filed as ADME, organism-based. As to conditions: plasma. Details: dose 2 mg/kg, route intravenous.
Take `CCN(CC)CCOc1cccc(Nc2nc(-c3ccc(Cl)cc3)cc(-c3ccc(Cl)cc3)n2)c1`: the AUC was found to be 10600 ng·h/mL. `CCCCOc1cc(OCCCN(CC)CC)ccc1NC(=O)c1cc(-c2ccc(Oc3ccc(F)cc3)cc2)nn1C` [listing 1 of 2 here] displayed an AUC of 8560 ng·h/mL.

A further data set addresses T1, Advanced glycosylation end product-specific receptor (Homo sapiens, UniProt Q15109). The data set is described as follows: Inhibition of biotinylated human RAGE assessed as bound amyloid beta level at 20 uM after 60 mins by ELISA relative to control.
Conditions: not given
Summed up: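 Biotinylated human RAGE (1 µg), Aβ1-42 oligomers (aged in PBS for 24 h at 4 °C) and compound at a single fixed level were co-incubated in TBS-T with 2.5% BSA on streptavidin plates for 60 min at ambient temperature. Bound Aβ was detected with HRP-4G8, TMB and A450. % inhibition is given as mean ± SD of duplicate experiments.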
Take `CCCCOc1cc(OCCCN(CC)CC)ccc1NC(=O)c1cc(-c2ccc(Oc3ccc(C(C)(C)C)cc3)cc2)nn1C`: the inhibition entry was “inactive”. On the same count and under the same terms, the value for `CCCCOc1cc(OCCCN(CC)CC)ccc1NC(=O)c1cc(-c2ccc(Oc3ccc(Cl)cc3)cc2)n(CCCC)n1` was 36%; that for `CCN(CC)CCOc1ccc(NC(=O)c2cc(-c3ccc(OC)cc3)nn2C)cc1` was 20.5%. Same read-out and setting: as for `CCCCOc1cc(OCCCN(CC)CC)ccc1NC(=O)c1cc(-c2ccc(Oc3ccc(OC)cc3)cc2)nn1C`, the figure is 74.2%; as for `CCCCOc1cc(OCCCN(CC)CC)ccc1NC(=O)c1cc(-c2ccc(Oc3ccc(Cl)cc3)cc2)n[nH]1`, “inactive”.

As to `CCCCOc1cc(OCCCN(CC)CC)ccc1NC(=O)c1cc(-c2ccc(Oc3ccccc3F)cc2)nn1C`, the inhibition came out at 29.5%. Same read-out and setting: the value for `CCCCOc1cc(OCCCN(CC)CC)ccc1NC(=O)c1cc(-c2ccc(Oc3ccc(C(F)(F)F)cc3)cc2)nn1C` was 83.1%. The same measure, in the same setting: the value for `CCCCOc1cc(OCCCN(CC)CC)ccc1NC(=O)c1cc(-c2ccc(Oc3ccc(OC)c(Cl)c3)cc2)nn1C` was 36.5%.

As for `CCN(CC)CCCOc1ccc(NC(=O)c2cc(-c3ccc(OC)cc3)nn2C)cc1`, the inhibition was 20.5%. Turning to `CCN(CC)CCCOc1ccc(NC(=O)c2cc(-c3ccc(Oc4ccc(Cl)cc4)cc3)nn2C)cc1`, the inhibition was 33.8%.

As to `CCCCOc1cc(OCCCN(CC)CC)ccc1NC(=O)c1cc(-c2ccc(Oc3ccccc3)cc2)nn1C`, the inhibition came out at 77%. On the same count and under the same terms, the value for `CCCCOc1cc(OCCCN(CC)CC)ccc1NC(=O)c1cc(-c2ccc(Oc3ccc(F)cc3)cc2)nn1C` [listing 2 of 2 here] was 79.3%. Still for that read-out and setting: the value for `CCCCOc1cc(OCCCN(CC)CC)ccc1NC(=O)c1cc(-c2ccc(Oc3ccc(Cl)cc3)cc2)no1` was 32.1%; that for `CCCCOc1cc(OCCCN(CC)CC)ccc1NC(=O)c1cc(-c2ccc(OC)cc2)nn1C` was 32.4%.

`CCCCOc1cc(OCCCN(CC)CC)ccc1NC(=O)c1cc(-c2ccc(Oc3ccc(Cl)cc3)cc2)nn1CCCC`: the inhibition result is “inactive”. The same measure, in the same setting: the value for `CCCCOc1cc(OCCCN(CC)CC)ccc1NC(=O)c1cc(-c2ccc(OC)cc2)n[nH]1` was “inactive”; that for `CCCCOc1cc(OCCCN(CC)CC)ccc1NC(=O)c1cc(-c2ccc(Oc3ccc(OC)c(F)c3)cc2)nn1C` was 34.1%; that for `CCCCOc1cc(OCCCN(CC)CC)ccc1NC(=O)c1cc(-c2ccc(Oc3ccc(Cl)cc3)cc2)nn1CCC` was 44.6%.

Take `CCCCOc1cc(OCCCN(CC)CC)ccc1NC(=O)c1cc(-c2ccc(Oc3ccc(Cl)cc3)cc2)n(CCC)n1`: the inhibition turned out to be 45.7%.

With `CCCCOc1cc(OCCCN(CC)CC)ccc1NC(=O)c1cc(-c2ccc(Oc3cccc(F)c3)cc2)nn1C`, the inhibition came to 37%.

As to `CCCCOc1cc(OCCCN(CC)CC)ccc1NC(=O)c1cc(-c2ccc(OC3CCCCC3)cc2)nn1C`, the inhibition was determined as 76%. The same measure, in the same setting: the value for `CCCCn1nc(-c2ccc(Oc3ccc(Cl)cc3)cc2)cc1C(=O)Nc1ccc(OCCCN(CC)CC)cc1` was 41.4%; that for `CCCCOc1cc(OCCCN(CC)CC)ccc1NC(=O)c1cc(-c2ccc(Oc3ccc(F)c(F)c3)cc2)nn1C` was 19.9%; that for `CCCCOc1cc(OCCCN(CC)CC)ccc1NC(=O)c1cc(-c2ccc(Oc3ccc(Cl)cc3)cc2)nn1CC` was 44.7%. For `CCCCOc1cc(OCCCN(CC)CC)ccc1NC(=O)c1cc(-c2ccc(Oc3ccc(Cl)cc3)cc2)nn1C`, the inhibition was determined as 49.7%.

In the case of `CCN(CC)CCOc1ccc(NC(=O)c2cc(-c3ccc(Oc4ccc(Cl)cc4)cc3)nn2C)cc1`, the inhibition came out at 27%. Same read-out and setting: the value for `CCCCOc1cc(OCCCN(CC)CC)ccc1NC(=O)c1cc(-c2ccc(Oc3ccccn3)cc2)nn1C` was 52.6%.

The next data set concerns Mus musculus. In words: Antialzheimer activity in ICR mouse injected with human amyloid beta (1 to 42) assessed as reduction of human amyloid beta (1 to 42) level in brain at 25 mg/kg, ip administered 20 mins prior to human amyloid beta (1 to 42) injection measured after 30 mins relative to control. It is filed as functional. As to conditions: route intraperitoneal. Details: scale not given: the % may be the effect or the level left. The essentials:
as §1
`CCCCOc1cc(OCCCN(CC)CC)ccc1NC(=O)c1cc(-c2ccc(Oc3ccc(F)cc3)cc2)nn1C` [listing 1 of 2 here]: the Activity was determined as 37.86%.

The next data set concerns the target T1, Advanced glycosylation end product-specific receptor. The data set is described as follows: Inhibition of biotinylated human RAGE assessed as bound amyloid beta level after 60 mins by ELISA.
Conditions: not given
Regarding `CCCCOc1cc(OCCCN(CC)CC)ccc1NC(=O)c1cc(-c2ccc(Oc3ccc(OC)cc3)cc2)nn1C`, the concentration for half-maximal inhibition (IC50) was 7.8 µM. As for `CCCCOc1cc(OCCCN(CC)CC)ccc1NC(=O)c1cc(-c2ccc(Oc3ccc(C(F)(F)F)cc3)cc2)nn1C`, the IC50 worked out at 1.9 µM. Still for that read-out and setting: as for `CCCCOc1cc(OCCCN(CC)CC)ccc1NC(=O)c1cc(-c2ccc(Oc3ccc(OC)c(Cl)c3)cc2)nn1C`, the figure is 5.3 µM; as for `CCCCOc1cc(OCCCN(CC)CC)ccc1NC(=O)c1cc(-c2ccc(Oc3ccccc3)cc2)nn1C`, 5.4 µM; as for `CCCCOc1cc(OCCCN(CC)CC)ccc1NC(=O)c1cc(-c2ccc(OC3CCCCC3)cc2)nn1C`, 2.5 µM. Consider `CCCCOc1cc(OCCCN(CC)CC)ccc1NC(=O)c1cc(-c2ccc(Oc3ccccn3)cc2)nn1C`, for which the IC50 was determined as 18.9 µM.

Tested on in another data set: not listed separately
In words: Kinetic solubility of the compound in PBS at pH 7.4 by nephelometric analysis. It is filed as physicochemical. As to conditions: read-out: Kinetic_solubility. Summed up:
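Kinetic solubility was measured on the HCl salt, added from a DMSO stock, in triplicate experiments.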
Take `CCN(CC)CCOc1cccc(Nc2nc(-c3ccc(Cl)cc3)cc(-c3ccc(Cl)cc3)n2)c1.Cl`: the solubility kinetic was 16.5 µM. As to `CCCCOc1cc(OCCCN(CC)CC)ccc1NC(=O)c1cc(-c2ccc(Oc3ccc(F)cc3)cc2)nn1C.Cl`, the solubility kinetic is 80.3 µM.

For orientation: AUC means concentration integrated over time. A word on the inhibition: it is the change of the read-out against control, counted positive when it falls. Broadly, the IC50 is the midpoint of a concentration-inhibition curve.
